Screening results: PubChem BioAssay, The Scripps Research Institute Molecular Screening Center
In the library only some 4.3% were active in any assay of this set; here they are far more common.
CHO parental Ca = signal in parental CHO cells, OX1R antagonist counter-screen; parental CHO-K1, ATP-induced calcium, Fluo-8 fluorescence; 330,000 compounds, 0.63% hits; inhibition, % at 5.6 µM;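 active means inhibition above that plate's mean sample inhibition plus 3 SD, cut at about 26% in these data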;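 further: 0% = ATP-challenged DMSO wells and 100% = DMSO wells without ATP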
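Material: Parental CHO cells | Reagent: ATP | Compound dosing: Single nominal dose of 5.6 µM per compound | Detection: Intracellular calcium via Fluo-8 no-wash fluorescent dye | Read-out: % inhibition of ATP-induced calcium mobilization | Benchmarks: Low control ATP plus DMSO, high control DMSO only | Replicates: Singlicate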
GalR3 antagonist = antagonists of human GalR3. O60755. HEK293 GalR3-CNG cAMP membrane potential fluorescence; galR3 body fused to GalR1 C-terminus. inhibition, % at 3 µM. 360,000 compounds, 0.44% hits;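 active means inhibition above the screen-wide average plus 3 SD, cut at about 13% in these data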;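 further: forskolin and galanin both at EC90 stimulate the cells; cAMP rise reported by CNG channel membrane potential dye signal; 0% = forskolin plus galanin with DMSO and 100% = forskolin alone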
Target sequence (O60755 1-299 limits assumed): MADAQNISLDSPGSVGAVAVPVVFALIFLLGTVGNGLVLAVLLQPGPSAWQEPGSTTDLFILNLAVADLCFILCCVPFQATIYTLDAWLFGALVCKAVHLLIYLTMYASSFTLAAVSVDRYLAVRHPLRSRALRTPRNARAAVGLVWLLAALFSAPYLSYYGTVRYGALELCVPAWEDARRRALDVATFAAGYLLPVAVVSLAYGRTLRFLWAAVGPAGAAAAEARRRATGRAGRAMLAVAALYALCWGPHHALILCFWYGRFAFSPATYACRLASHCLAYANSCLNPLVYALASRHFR
TAAR1 agonist = agonists of human TAAR1; CHO RD-HGA16 TAAR1, Fluo-8 calcium fluorescence; vehicle wells 0%, saturating PEA agonist 100%; activation, % at 3 µM; 360,000 compounds, 0.99% hits; AID 624467;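 active means activation above the mean activation of all test compounds in the run plus 3 SD, cut at about 38% in these data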
Target sequence (Q96RJ0 whole entry, looked up): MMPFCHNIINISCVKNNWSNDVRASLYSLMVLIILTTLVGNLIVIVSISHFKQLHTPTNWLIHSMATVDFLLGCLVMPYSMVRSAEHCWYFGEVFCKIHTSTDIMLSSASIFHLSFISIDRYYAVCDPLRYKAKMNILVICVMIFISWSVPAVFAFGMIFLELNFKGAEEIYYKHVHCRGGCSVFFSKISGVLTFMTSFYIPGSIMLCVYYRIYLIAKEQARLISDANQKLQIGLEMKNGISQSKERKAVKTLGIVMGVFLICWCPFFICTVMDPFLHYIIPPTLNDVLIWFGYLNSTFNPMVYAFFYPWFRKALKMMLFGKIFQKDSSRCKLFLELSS
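System: CHO-derived RD-HGA16 cells with stable Gα16 and human TAAR1. Times: 17-24 h plating, Fluo-8 75 min 37 °C, 30 min RT. Measured by: calcium-sensitive Fluo-8 signal, excitation 470-495, emission 515-575 nm. Read-out basis: % activation relative to PEA EC100 response. Control set: DMSO and PEA EC100. Repeats: no replicates (n 1).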
OX1R antag-1 = antagonists of human orexin 1 receptor (OX1R); O43613; OX1R-expressing cells, FRET antagonist read-out; inhibition, % at 6.6 µM; 330,000 compounds, 1.8% hits; AID 485270; in the data active means inhibition mostly above about 38%, no sharp cut-off; inactive means mostly below about 40%;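 further: 0% = agonist challenge alone and 100% = reference antagonist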
OX1R antag-2 = antagonists of human orexin 1 receptor | O43613 | CHO/OX1R cells, Fluo-8 calcium fluorescence, orexin A | 330,000 compounds, 0.43% hits | inhibition, % at 5 µM;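 active means inhibition above its plate's threshold, mean inhibition of all tested compounds on the plate plus 3 SD, cut at about 37% in these data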;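 further: 0% = orexin A challenge wells and 100% = SB-334867-A antagonist wells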
TAAR1 antagonist = human TAAR1 antagonism; AID 624466; CHO RD-HGA16 TAAR1, Fluo-8 calcium fluorescence, antagonist; inhibition, % at 3 µM; Q96RJ0; 360,000 compounds, 1.5% hits;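 active means inhibition above a per-plate cutoff, the mean inhibition of test compounds on that plate plus 3 SD, cut at about 49% in these data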;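 further: 0% = DMSO plus EC80 beta-PEA response and 100% = DMSO alone without agonist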
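System: CHO RD-HGA16 cells bearing hTAAR1. Reagent: EC80 β-phenethylamine stimulus. Schedule: seeding 17-24 h prior, 75-min 37 °C, 30-min RT dye loading. Signal: Fluo-8 intracellular calcium dye fluorescence, real-time kinetic reads. Read-out: % inhibition from peak post-agonist over basal fluorescence ratio. Benchmarks: vehicle wells and EC80 agonist wells. Replicates: n of 1.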
nonsel antag count = nonselective antagonist in TAAR1 antagonist counter-screen. shares compounds with TAAR1 antagonist. counterscreen cell line, calcium fluorescence, antagonist mode. inhibition, % at 3 µM. 2,400 compounds, 77% hits. AID 651780; in the data active means inhibition above about 22%;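 further: CHO-Ga16 host cells stimulated with ATP at an EC80 level; 0% = agonist EC80 plus vehicle and 100% = vehicle without agonist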
TAAR1 antag conf = human TAAR1 antagonism, confirmed; shares compounds with TAAR1 antagonist; TAAR1-expressing cells, fluorescence antagonist read-out; AID 651785; 2,400 compounds, 40% hits; inhibition, % at 3 µM; in the data active means inhibition above about 49%;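 further: CHO-Ga16 host cells challenged with agonist PEA near its EC80; 0% = agonist at EC80 plus vehicle and 100% = vehicle with no agonist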
Ga16 ag counter = nonselective Ga16 agonist in TAAR1 antagonist counter-screen; 2,400 compounds, 18% hits; Ga16-expressing cells, calcium fluorescence, agonist counterscreen; shares compounds with TAAR1 antagonist; AID 651953; activation, % at 3 µM; in the data active means activation above about 12%;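 further: 0% = vehicle wells and 100% = saturating stimulus response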
TAAR1 ag counter = activates human TAAR1 in antagonist counter-screen. shares compounds with TAAR1 antagonist. hTAAR1 cell line, fluorescence activation, agonist mode. activation, % at 3 µM. 2,400 compounds, 2% hits. AID 651955; in the data active means activation above about 37%;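 further: CHO cells stably expressing TAAR1 with calcium dye readout; 0% = DMSO vehicle and 100% = full agonist response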
An asterisk follows results filed as active; · = no result shown.

SMILES	CHO parental Ca	GalR3 antagonist	TAAR1 agonist	OX1R antag-1	OX1R antag-2	TAAR1 antagonist	nonsel antag count	TAAR1 antag conf	Ga16 ag counter	TAAR1 ag counter
O=[N+]([O-])c1ccc(/C=N/Nc2ccc3ccccc3c2)o1	42*	-5	21	30	37	76*	52*	65*	19*	7
CC(C)n1nnnc1C1c2ccccc2C(=O)N1CCc1ccccc1F (configuration not stated)	·	-7	26	·	·	-15	·	·	·	·
COC(=O)c1cccc(NC(=O)c2cnn(C)c2)c1	-3	-1	0	4	-1	-14	·	·	·	·
CCCc1cc(=O)[nH]c(SCC(=O)N2CCc3cc(OC)c(OC)cc3C2)n1	-5	2	15	-1	-1	-8	·	·	·	·
C=CC[C@@H](CC(=O)N(CCO)Cc1ccccc1)C(=O)NC[C@@H](OC(=O)[C@@H](CC=C)CC(=O)OC(C)(C)C)c1ccccc1	-30	-6	17	6	-6	59*	29*	39	8	10
O=C(Nc1ccccc1N1CCOCC1)c1cc(-c2ccncc2)nc2ccccc12	-19	-4	16	14	-23	63*	27*	44	8	9
COC(=O)c1cccc(S(=O)(=O)N(Cc2ccco2)Cc2cc3cc(OC)ccc3[nH]c2=O)c1	-28	0	19	4	-11	58*	24*	59*	10	28
Cc1ccc([C@@H]2CC=C(C(=O)O)[C@H](c3ccc(Cl)cc3)N2S(=O)(=O)c2ccc(C)cc2)cc1	-8	7	4	46	-17	21	·	·	·	·
Cc1cc2cc(CCNC(=O)C(=O)c3c[nH]c4ccccc34)c(=O)[nH]c2cc1C	-20	-3	19	65*	2	65*	30*	45	9	7
Cc1ccc(CCNC(=O)c2cc(S(=O)(=O)N3CCCC3)cn2C)cc1	-16	·	4	2	-10	-24	·	·	·	·
O=c1[nH]c2ccccc2cc1CN(Cc1ccco1)S(=O)(=O)c1ccc(F)cc1	-34	-6	10	20	-14	54*	23*	44	10	18
COCCSc1ccccc1C(=O)Nc1ccc(S(=O)(=O)N2CCOCC2)cc1	·	-7	1	·	·	-13	·	·	·	·
CCO[C@@H]1OC(C(=O)NCc2ccccc2)=C[C@H](c2coc3ccccc3c2=O)[C@H]1CCCO	-10	-1	10	23	-22	50*	11	24	3	6
COc1ccccc1NC(=O)CCNC(=O)C1CCN(S(=O)(=O)c2ccccc2)CC1	·	-3	2	·	·	-1	·	·	·	·
CNC(=S)NNC(=O)Cc1ccc(OC)cc1	6	-3	2	1	-1	4	·	·	·	·
O=C([C@H]1O[C@@H](n2ccc(=O)[nH]c2=O)[C@H](O)[C@@H]1O)N1CCN(Cc2ccccn2)CC1	·	-5	1	·	·	-9	·	·	·	·
NS(=O)(=O)c1ccc(CCNC(=O)c2ccc3c(c2)N(Cc2ccccc2)CCS3)cc1	-7	-2	8	70*	-6	83*	39*	62*	8	7
COc1cc(/C=C2\CCC/C(=C\c3ccc(O)c(OC)c3)C2=O)ccc1O	4	-8	14	5	4	53*	35*	48	7	14
Cc1nn(-c2cccc(Cl)c2)nc1C(=O)Nc1cccc(C(=O)NC2CC2)c1	-31	-2	6	8	-10	46	·	·	·	·
COc1cc(/C=N/NC(=O)c2cccc([N+](=O)[O-])c2)cc(OC)c1O	-5	2	3	39	-1	7	·	·	·	·
Cc1cccc(NC(=S)NNc2ncc(C(F)(F)F)cc2Cl)c1	2	0	9	2	-11	13	·	·	·	·
CC(C)(C)c1ccc(-c2nnc(N)o2)cc1	-8	-3	5	7	-2	-52	·	·	·	·
CN(C(=O)c1cc2c(cc1Br)OCO2)c1cccc2ccccc12	·	-3	10	·	·	11	·	·	·	·
COc1ccc(CNC(=O)C(c2ccco2)N(Cc2ccccc2)C(=O)Cc2cccs2)cc1 (configuration not stated)	-19	-3	20	55	0	85*	33*	55*	12*	12
OC(c1ccccc1)(c1ccccc1)C1CCN(CCCOc2ccc(-c3ccc(F)cc3F)cc2)CC1	·	-6	35	·	·	52*	42*	47	18*	35
COc1ccc(N2CC(C)(C)[C@H](CC(=O)Nc3ccccc3)C2=O)cc1	·	-6	0	·	·	11	·	·	·	·
CC1CCN(C(=O)C(NS(=O)(=O)c2cccc3nsnc23)c2ccccc2)CC1 (configuration not stated)	-18	-5	3	17	-37	-3	·	·	·	·
Cc1ccccc1C1c2[nH]c3ccccc3c2C[C@H]2C(=O)N(c3ccccc3C(=O)NCCCN3CCOCC3)C(=O)N12 (some centres not stated)	-22	-9	14	8	-30	60*	29*	36	7	6
COc1ccc(-c2cc(C(=O)NCCCN3CCCC3=O)c3ccccc3n2)cc1	-10	1	10	25	-24	50*	20	33	7	3
Cc1ccccc1C(=O)N1CCN(c2ccc(NC(=O)c3ccco3)cc2Cl)CC1	-11	-5	20	11	-12	52*	23*	37	9	7
